Assays:
Format in all cases: functional, organism-based
Mus musculus [1] = species: Mus musculus; test: Tested for the thymidine uptake against cu-blenoxane at 80 nm of drug/mg of cell protein in mice
Procedure, shortened: (§1)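 Ehrlich ascites cells from a donor mouse, in fresh MEM at 5 × 10⁶ cells/mL, were exposed to drug for 60 min at 37 °C with gentle shaking. They were then washed once, resuspended in fresh MEM and given [³H]thymidine (final thymidine about 8.6 × 10⁻⁸ M) for 20 min. DNA synthesis was read as perchloric acid-precipitable label. Values are % of control ± SD over three trials.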

Mus musculus [2] = species: Mus musculus; test: Tested for the inhibition of DNA synthesis against cu-blenoxane at 10 nm of drug/mg of cell protein in mice; design: scale not given: the % may be the effect or the level left; procedure, shortened: as §1
Mus musculus [3] = species: Mus musculus; test: Tested for the inhibition of DNA synthesis against cu-blenoxane at 40 nm of drug/mg of cell protein in mice; design: scale not given: the % may be the effect or the level left; procedure, shortened: as §1
Mus musculus [4] = species: Mus musculus; test: Tested for the inhibition of DNA synthesis against cu-blenoxane at 4 nm of drug/mg of cell protein in mice; design: scale not given: the % may be the effect or the level left
Procedure, shortened: (§2)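 Culture-adapted Ehrlich cells were incubated 60 min with […] (4 nmol/mg cell protein) in the presence of serum. [³H]dThd incorporation into DNA was measured at the end of the 60 min. Values are expressed relative to untreated control.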

Mus musculus [5] = species: Mus musculus; test: Tested for the thymidine uptake against cu-blenoxane at 40 nm of drug/mg of cell protein in mice; procedure, shortened: as §1
Mus musculus [6] = species: Mus musculus; test: Tested for the thymidine uptake against cu-blenoxane at 4 nm of drug/mg of cell protein in mice
Mus musculus [7] = species: Mus musculus; test: Tested for the inhibition of DNA synthesis against cu-blenoxane at 80 nm of drug/mg of cell protein in mice; design: scale not given: the % may be the effect or the level left; procedure, shortened: as §1
Mus musculus [8] = species: Mus musculus; test: Tested for the thymidine uptake against cu-blenoxane at 10 nm of drug/mg of cell protein in mice; procedure, shortened: as §1
Mus musculus [9] = species: Mus musculus; test: Tested for the inhibition of DNA synthesis against blenoxane at 4 nm of drug/mg of cell protein in mice; design: scale not given: the % may be the effect or the level left; procedure, shortened: as §2
Mus musculus [10] = species: Mus musculus; test: Tested for the thymidine uptake against blenoxane at 10 nm of drug/mg of cell protein in mice; procedure, shortened: as §1
Mus musculus [11] = species: Mus musculus; test: Tested for the thymidine uptake against blenoxane at 4 nm of drug/mg of cell protein in mice
Mus musculus [12] = species: Mus musculus; test: Tested for the inhibition of DNA synthesis against blenoxane at 80 nm of drug/mg of cell protein in mice; design: scale not given: the % may be the effect or the level left; procedure, shortened: as §1
Mus musculus [13] = species: Mus musculus; test: Tested for the thymidine uptake against blenoxane at 80 nm of drug/mg of cell protein in mice; procedure, shortened: as §1
Mus musculus [14] = species: Mus musculus; test: Tested for the inhibition of DNA synthesis against blenoxane at 40 nm of drug/mg of cell protein in mice; design: scale not given: the % may be the effect or the level left; procedure, shortened: as §1
Mus musculus [15] = species: Mus musculus; test: Tested for the inhibition of DNA synthesis against blenoxane at 10 nm of drug/mg of cell protein in mice; design: scale not given: the % may be the effect or the level left; procedure, shortened: as §1
Mus musculus [16] = species: Mus musculus; test: Tested for the thymidine uptake against blenoxane at 40 nm of drug/mg of cell protein in mice; procedure, shortened: as §1

Substance	Control (Mus musculus [1])	Control (Mus musculus [2])	Control (Mus musculus [3])	Control (Mus musculus [4])	Control (Mus musculus [5])	Control (Mus musculus [6])	Control (Mus musculus [7])	Control (Mus musculus [8])	Control (Mus musculus [9])	Control (Mus musculus [10])	Control (Mus musculus [11])	Control (Mus musculus [12])	Control (Mus musculus [13])	Control (Mus musculus [14])	Control (Mus musculus [15])	Control (Mus musculus [16])
cu-blenoxane	68.4%	61.5%	55.3%	86.8%	71.2%	94.9%	51.3%	83.5%	–	–	–	–	–	–	–	–
BLEOMYCIN	–	–	–	–	–	–	–	–	67.9%	79.1%	86%	40.1%	61.9%	56.4%	66.1%	69.8%
